# Experimental data: ChEMBL document CHEMBL2311404, “Synthesis, antibacterial activity and docking of 14-membered 9-O-(3-arylalkyl) oxime 11,12-cyclic carbonate ketolides” (2013)
# Tests used:
# Assay type in all cases: functional
# Staphylococcus aureus [1] = assay: Antibacterial activity against erythromycin-susceptible Staphylococcus aureus ATCC 29213 by broth microdilution method
# Summary of the method: (§1)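 MIC by broth microdilution following CLSI recommendations. Clinical isolates were identified by 16S rDNA sequencing and labeled by genotype and phenotype. S. aureus ATCC 29213 and S. pneumoniae ATCC 49619 served as control strains, with azithromycin and clarithromycin as reference agents.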
# Streptococcus pneumoniae [2] = assay: Antibacterial activity against penicillin-resistant, constitutive MLS-resistant Streptococcus pneumoniae PU 11 expressing erm and mef genes by broth microdilution method
# Summary of the method: (§2)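 Clinical isolates confirmed by 16S rDNA sequencing. MIC determined by broth microdilution following CLSI recommendations. Quality-control strains were S. aureus ATCC 29213 and S. pneumoniae ATCC 49619. Azithromycin and clarithromycin were run in parallel as reference agents.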
# [3] = tested on: Staphylococcus haemolyticus; assay: Antibacterial activity against methicillin-resistant, constitutive MLS-resistant, coagulase-deficient Staphylococcus haemolyticus PU 19 expressing ermA gene by broth microdilution method; summary of the method: as §2
# [4] = tested on: Streptococcus dysgalactiae; assay: Antibacterial activity against erythromycin-resistant Streptococcus dysgalactiae A1 expressing efflux pump by broth microdilution method; summary of the method: as §2
# Staphylococcus aureus [5] = assay: Antibacterial activity against methicillin-resistant, inducible MLS-resistant Staphylococcus aureus PU 32 expressing ermA gene by broth microdilution method; summary of the method: as §2
# Streptococcus pyogenes [6] = assay: Antibacterial activity against constitutive MLS-resistant Streptococcus pyogenes A2 by broth microdilution method; summary of the method: as §2
# [7] = tested on: Staphylococcus epidermidis; assay: Antibacterial activity against methicillin-susceptible, inducible MLS-resistant Staphylococcus epidermidis E 1 by broth microdilution method; summary of the method: as §2
# [8] = tested on: Staphylococcus epidermidis; assay: Antibacterial activity against methicillin-resistant, constitutive MLS-resistant Staphylococcus epidermidis E 2 by broth microdilution method; summary of the method: as §2
# Streptococcus pneumoniae [9] = assay: Antibacterial activity against penicillin-susceptible Streptococcus pneumoniae PU 09 expressing mef gene by broth microdilution method; summary of the method: as §1
# Streptococcus pyogenes [10] = assay: Antibacterial activity against erythromycin-susceptible Streptococcus pyogenes A3 by broth microdilution method; summary of the method: as §1
# Staphylococcus hominis = assay: Antibacterial activity against methicillin-resistant, inducible MLS-resistant, coagulase-deficient Staphylococcus hominis E 3 by broth microdilution method; summary of the method: as §2
# Streptococcus pneumoniae [11] = assay: Antibacterial activity against erythromycin-sensitive Streptococcus pneumoniae ATCC 49619 by broth microdilution method; summary of the method: as §1
# Streptococcus pneumoniae [12] = assay: Antibacterial activity against penicillin-susceptible, constitutive MLS-resistant Streptococcus pneumoniae PU 27 expressing erm gene by broth microdilution method; summary of the method: as §2
# Staphylococcus aureus [13] = assay: Antibacterial activity against methicillin-sensitive, inducible MLS-resistant Staphylococcus aureus PU 64 expressing ermA gene by broth microdilution method; summary of the method: as §2
# Staphylococcus aureus [14] = assay: Antibacterial activity against methicillin-resistant, constitutive MLS-resistant Staphylococcus aureus PU 20 expressing ermC gene by broth microdilution method; summary of the method: as §2
compound,measurement,setting,value
CC[C@H]1OC(=O)[C@H](C)C(=O)[C@H](C)[C@@H](O[C@@H]2O[C@H](C)C[C@H](N(C)C)[C@H]2O)[C@](C)(OC)C[C@@H](C)/C(=N\OCC#Cc2cccs2)[C@H](C)[C@H]2OC(=O)O[C@@]21C,MIC,Staphylococcus aureus [1],1 mg/L
same,MIC,Streptococcus pneumoniae [2],64 mg/L
same,MIC,[3],64 mg/L
same,MIC,[4],1 mg/L
same,MIC,Staphylococcus aureus [5],1 mg/L
same,MIC,Streptococcus pyogenes [6],32 mg/L
same,MIC,[7],1 mg/L
same,MIC,[8],64 mg/L
same,MIC,Streptococcus pneumoniae [9],1 mg/L
same,MIC,Streptococcus pyogenes [10],0.25 mg/L
same,MIC,Staphylococcus hominis,1 mg/L
same,MIC,Streptococcus pneumoniae [11],0.25 mg/L
same,MIC,Streptococcus pneumoniae [12],4 mg/L
CC[C@H]1OC(=O)[C@H](C)C(=O)[C@H](C)[C@@H](O[C@@H]2O[C@H](C)C[C@H](N(C)C)[C@H]2O)[C@](C)(OC)C[C@@H](C)/C(=N\OCC#Cc2ccccn2)[C@H](C)[C@H]2OC(=O)O[C@@]21C,MIC,Staphylococcus aureus [1],0.064 mg/L
same,MIC,Streptococcus pneumoniae [2],128 mg/L
same,MIC,[3],> 256 mg/L
same,MIC,[4],0.064 mg/L
same,MIC,Staphylococcus aureus [5],0.125 mg/L
same,MIC,Streptococcus pyogenes [6],128 mg/L
same,MIC,[7],0.125 mg/L
same,MIC,[8],> 256 mg/L
same,MIC,Streptococcus pneumoniae [9],0.25 mg/L
same,MIC,Streptococcus pyogenes [10],≤ 0.008 mg/L
same,MIC,Staphylococcus hominis,0.125 mg/L
same,MIC,Streptococcus pneumoniae [11],≤ 0.008 mg/L
same,MIC,Streptococcus pneumoniae [12],0.5 mg/L
CC[C@H]1OC(=O)[C@H](C)C(=O)[C@H](C)[C@@H](O[C@@H]2O[C@H](C)C[C@H](N(C)C)[C@H]2O)[C@](C)(OC)C[C@@H](C)/C(=N\OCC#Cc2cccnc2)[C@H](C)[C@H]2OC(=O)O[C@@]21C,MIC,Staphylococcus aureus [1],0.064 mg/L
same,MIC,Streptococcus pneumoniae [2],128 mg/L
same,MIC,[3],> 256 mg/L
same,MIC,[4],0.125 mg/L
same,MIC,Staphylococcus aureus [5],0.125 mg/L
same,MIC,Streptococcus pyogenes [6],64 mg/L
same,MIC,[7],0.125 mg/L
same,MIC,[8],256 mg/L
same,MIC,Streptococcus pneumoniae [9],0.25 mg/L
same,MIC,Streptococcus pyogenes [10],≤ 0.008 mg/L
same,MIC,Staphylococcus hominis,0.125 mg/L
same,MIC,Streptococcus pneumoniae [11],≤ 0.008 mg/L
same,MIC,Streptococcus pneumoniae [12],0.25 mg/L
CC[C@H]1OC(=O)[C@H](C)C(=O)[C@H](C)[C@@H](O[C@@H]2O[C@H](C)C[C@H](N(C)C)[C@H]2O)[C@](C)(OC)C[C@@H](C)/C(=N\OCC#Cc2cncnc2)[C@H](C)[C@H]2OC(=O)O[C@@]21C,MIC,Staphylococcus aureus [1],0.125 mg/L
same,MIC,Streptococcus pneumoniae [2],128 mg/L
same,MIC,Staphylococcus aureus [13],0.064 mg/L
same,MIC,[3],256 mg/L
same,MIC,[4],0.125 mg/L
same,MIC,Staphylococcus aureus [5],0.125 mg/L
same,MIC,Streptococcus pyogenes [6],128 mg/L
same,MIC,[7],0.064 mg/L
same,MIC,[8],> 256 mg/L
same,MIC,Streptococcus pneumoniae [9],0.25 mg/L
same,MIC,Streptococcus pyogenes [10],0.016 mg/L
same,MIC,Staphylococcus hominis,0.064 mg/L
same,MIC,Streptococcus pneumoniae [11],0.032 mg/L
same,MIC,Staphylococcus aureus [14],256 mg/L
same,MIC,Streptococcus pneumoniae [12],0.25 mg/L
CC[C@H]1OC(=O)[C@H](C)C(=O)[C@H](C)[C@@H](O[C@@H]2O[C@H](C)C[C@H](N(C)C)[C@H]2O)[C@](C)(OC)C[C@@H](C)/C(=N\OCC#Cc2ccc(-c3ccccn3)s2)[C@H](C)[C@H]2OC(=O)O[C@@]21C,MIC,Staphylococcus aureus [1],1 mg/L
same,MIC,Streptococcus pneumoniae [2],32 mg/L
same,MIC,[4],2 mg/L
same,MIC,Staphylococcus aureus [5],1 mg/L
same,MIC,Streptococcus pyogenes [6],32 mg/L
same,MIC,[7],4 mg/L
same,MIC,[8],128 mg/L
same,MIC,Streptococcus pneumoniae [9],2 mg/L
same,MIC,Streptococcus pyogenes [10],0.125 mg/L
same,MIC,Staphylococcus hominis,8 mg/L
same,MIC,Streptococcus pneumoniae [11],≤ 0.008 mg/L
same,MIC,Streptococcus pneumoniae [12],0.25 mg/L
CC[C@H]1OC(=O)[C@H](C)C(=O)[C@H](C)[C@@H](O[C@@H]2O[C@H](C)C[C@H](N(C)C)[C@H]2O)[C@](C)(OC)C[C@@H](C)/C(=N\OCC#Cc2ccc(C(=O)c3ccccc3)s2)[C@H](C)[C@H]2OC(=O)O[C@@]21C,MIC,Staphylococcus aureus [1],2 mg/L
same,MIC,Streptococcus pneumoniae [2],64 mg/L
same,MIC,[3],128 mg/L
same,MIC,[4],2 mg/L
same,MIC,Staphylococcus aureus [5],2 mg/L
same,MIC,Streptococcus pyogenes [6],32 mg/L
same,MIC,[7],2 mg/L
same,MIC,[8],128 mg/L
same,MIC,Streptococcus pneumoniae [9],2 mg/L
same,MIC,Streptococcus pyogenes [10],0.064 mg/L
same,MIC,Staphylococcus hominis,2 mg/L
same,MIC,Streptococcus pneumoniae [11],0.125 mg/L
same,MIC,Streptococcus pneumoniae [12],1 mg/L
CC[C@H]1OC(=O)[C@H](C)C(=O)[C@H](C)[C@@H](O[C@@H]2O[C@H](C)C[C@H](N(C)C)[C@H]2O)[C@](C)(OC)C[C@@H](C)/C(=N\OCC#Cc2ccc3[nH]ccc3c2)[C@H](C)[C@H]2OC(=O)O[C@@]21C,MIC,Staphylococcus aureus [1],1 mg/L
same,MIC,Streptococcus pneumoniae [2],128 mg/L
same,MIC,[4],2 mg/L
same,MIC,Staphylococcus aureus [5],2 mg/L
same,MIC,Streptococcus pyogenes [6],128 mg/L
same,MIC,[7],2 mg/L
same,MIC,[8],> 256 mg/L
same,MIC,Streptococcus pneumoniae [9],2 mg/L
same,MIC,Streptococcus pyogenes [10],0.5 mg/L
same,MIC,Staphylococcus hominis,8 mg/L
same,MIC,Streptococcus pneumoniae [11],0.5 mg/L
same,MIC,Streptococcus pneumoniae [12],4 mg/L
